Compound activity as filed in PubChem BioAssay.
S100A4 MyoIIA – inhibitors of S100A4-myosin IIA peptide binding, primary screen, biochemical, fluorescence polarization, TAMRA-MyoIIA peptide; Protein S100-A4 (Homo sapiens), P26447; inhibition, % at 10.7 µM; actives 0.14% (n = 360,000);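 active means mean inhibition of at least 70% across replicates, with every replicate also reaching that level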
Target sequence (P26447 whole entry, looked up): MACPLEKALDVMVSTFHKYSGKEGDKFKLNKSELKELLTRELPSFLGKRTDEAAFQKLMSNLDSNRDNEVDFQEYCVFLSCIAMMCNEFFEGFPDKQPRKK
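System – human S100A4 monomer protein, biochemical binding assay · Buffer or medium – Calcium-containing HEPES buffer, pH 7.2 · Timing – 5 min between mix addition and reading · Also added – TAMRA-labelled myosin IIA heavy-chain peptide probe, 5 nM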
C2C12 statin – suppressors of statin myotoxicity in C2C12 myotubes, primary screen, cell-based, single point, plate reader; actives 0.78% (n = 330,000); C2C12 myotubes + simvastatin, ATP luminescence, 48 h; scaled: DMSO 0, geranylgeraniol control 100; rescue of ATP level, % at 7.49 µM;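 active means mean ATP rescue above about 67%, or every replicate alone reaching that limit, limit read from the data, passing the limit was not always enough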;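 further: myotubes were challenged with 10 µM simvastatin during compound exposure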
PGC1a acetyl inh – inhibitors of PGC1a acetylation signal, primary screen, cell-based, U2OS, AlphaScreen, inhibitor mode. AlphaScreen anti-acetyl-lysine; with virally co-expressed GCN5 acetyltransferase. inhibition, % at 15.6 µM. actives 0.17% (n = 350,000);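 active means every replicate shows inhibition of at least 40%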;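 further: 0% = neutral control wells and 100% = positive control wells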
SIRT5 block – SIRT5 desuccinylase inhibitors, primary screen, biochemical, fluorescence imaging, single point, set 5 | Purified SirT5, succinyl-peptide AMC, trypsin-coupled fluorescence | inhibition, % at 15 µM | actives 1.1% (n = 330,000) | AID 652115, 2013; in the data active means inhibition above about 15%
Target sequence (Q9NXA8 whole entry, looked up): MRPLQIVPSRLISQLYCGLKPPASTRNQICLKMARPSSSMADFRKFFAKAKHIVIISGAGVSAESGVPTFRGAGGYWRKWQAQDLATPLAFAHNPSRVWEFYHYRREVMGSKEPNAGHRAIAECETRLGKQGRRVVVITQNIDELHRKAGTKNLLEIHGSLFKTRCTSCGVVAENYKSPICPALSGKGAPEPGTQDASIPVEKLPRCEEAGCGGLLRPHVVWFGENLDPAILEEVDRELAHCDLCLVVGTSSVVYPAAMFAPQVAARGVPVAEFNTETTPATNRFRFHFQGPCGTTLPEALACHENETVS
rRNA inh HTS – reduced GFP signal of wild-type E. coli, primary screen, bacterial rRNA inhibitor project, GFP/RFP fluorescence, OD600, single point | E. coli WT GFP vs humanized-ribosome RFP mutants, 24 h; hits give low values; DMSO median 0, no signal -100 | GFP signal change (wild-type ribosome), % (test concentration not listed) | actives 1.6% (n = 350,000);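 active means significant combined selectivity score with lowered wild-type GFP, culture density cut under 30%, mutant RFP and density less affected; inactive means any of these conditions unmet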
Cneo AK release – Cryptococcus neoformans cell lysis inducers, primary screen, AK release luminescence, single concentration. actives 0.2% (n = 360,000). lysis activity, % at 15 µM. C. neoformans lysis, adenylate kinase release luminescence, 4 h; normalised: neutral wells 0, clomiphene wells 100;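 active means mean lysis activity across replicates of at least 80%, whatever share of replicates individually reach that level; inactive means mean lysis activity below 80%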
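read-out = cell lysis signal | test system = log-phase Cryptococcus neoformans yeast cells | input = cells at 5 × 10^6 per mL | medium = fresh YPD growth medium | signal = luminescent adenylate kinase detection reagent | timing = 4 h at 37 °C static, read 1 h later | dosing = single dose | controls = Clomiphene as positive lysis control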
* = called active by the depositor; ! = not active in a repeat. Only some compounds are listed: those with a hit (about 3% of all), similar ones and a draw of the others.

For CCN(C(=O)COC(=O)c1cnc(C)cn1)C1CCCCC1 the results were C2C12 statin 134.6*, PGC1a acetyl inh 10.3 and Cneo AK release -0.5.
`O=C(C[C@H]1C=C[C@H](NC(=O)c2ccc(F)cc2)[C@H](CO)O1)NCc1ccncn1` gave S100A4 MyoIIA 116.4*, C2C12 statin 8.6, PGC1a acetyl inh -34.6, SIRT5 block 7.4, rRNA inh HTS 2.7 and Cneo AK release 3.9.
Screening COC(=O)N(C)C[C@H]1OCc2cn(nn2)CCCC(=O)N([C@@H](C)CO)C[C@@H]1C returned S100A4 MyoIIA 7.2, C2C12 statin -0.7, PGC1a acetyl inh -5.3, SIRT5 block -12.1, rRNA inh HTS 0.3 and Cneo AK release 83.8*!.
For COc1ccccc1C(=O)Nc1ccc2c(c1)OC[C@@H](C)N(CC1CC1)C[C@H](C)[C@H](OC)CN(C)C2=O the results were C2C12 statin 0.0, PGC1a acetyl inh 13.7 and rRNA inh HTS -0.9.
Cc1ccc(NC(=S)NC(CO)C(O)c2ccc([N+](=O)[O-])cc2)cc1 (stereo not drawn) was read as S100A4 MyoIIA 1.7, C2C12 statin 0.4, PGC1a acetyl inh -1.4, SIRT5 block 2.8 and rRNA inh HTS 13.9.
Screening COc1ccc(NS(=O)(=O)c2cc(NC(=O)c3cnccn3)ccc2OC)cc1Br returned S100A4 MyoIIA 1.2, C2C12 statin -1.9, PGC1a acetyl inh -6.5, SIRT5 block 3.0, rRNA inh HTS -30.9* and Cneo AK release 0.6.
Screening C[C@@H]1CN([C@H](C)CO)C(=O)Cc2cc(NC(=O)CCC(F)(F)F)ccc2O[C@H]1CN(C)Cc1ccccc1 returned S100A4 MyoIIA 13.8, C2C12 statin 18.0, SIRT5 block 2.2, rRNA inh HTS -0.1 and Cneo AK release -7.8.
Screening Nc1ccc2nc(-c3cc(Cl)c(N)c(Cl)c3)[nH]c2c1 returned C2C12 statin 28.2, PGC1a acetyl inh -30.8 and Cneo AK release -4.4.
CCCC(=O)Nc1ccc2c(c1)OC[C@H](C)NC[C@H](C)[C@@H](OC)CN(C)C2=O was read as S100A4 MyoIIA 13.9, PGC1a acetyl inh 5.5, SIRT5 block -2.4 and rRNA inh HTS -0.6.
Screening O=C(NNC(=O)c1cc(-c2cccnc2)nc2ccccc12)Nc1ccc(Cl)cc1 returned S100A4 MyoIIA -5.4, C2C12 statin -37.7, PGC1a acetyl inh 7.2, SIRT5 block -7.4 and rRNA inh HTS -29.3*.
For Cc1cccc(C(=O)NC(C(=O)Nc2nc(-c3ccccn3)cs2)C(C)C)c1 (stereo not drawn) the results were S100A4 MyoIIA -22.2, PGC1a acetyl inh -2.8, SIRT5 block -9.5 and rRNA inh HTS -34.7*.
`COc1ccccc1N=c1oc2cc(O)ccc2cc1C(N)=O` gave C2C12 statin -129.8, PGC1a acetyl inh 10.7 and Cneo AK release -3.1.
`Cc1cc(NC(=O)c2n[nH]c(=O)c3ccccc23)ccc1Br` gave S100A4 MyoIIA -4.5, SIRT5 block -2.0 and rRNA inh HTS 20.5.
Screening O=C(NC1CCC1)[C@H]1[C@H](CO)[C@H]2Cn3c(ccc(-c4ccncc4)c3=O)[C@@H]1N2Cc1cocn1 returned S100A4 MyoIIA 28.8, C2C12 statin 9.4, PGC1a acetyl inh 4.5, SIRT5 block -8.5, rRNA inh HTS 3.7 and Cneo AK release -4.8.
For CC1(C(=O)NNC(=O)C2CCCCC2)CC1(Cl)Cl (stereo not drawn) the results were S100A4 MyoIIA -0.8, PGC1a acetyl inh 1.3, SIRT5 block -0.5, rRNA inh HTS -26.9* and Cneo AK release 2.1.
Screening COc1ccc(C#Cc2ccc([C@H]3[C@H]4CN(S(=O)(=O)c5ccccc5)CCCCN4[C@H]3CO)cc2)cc1 returned S100A4 MyoIIA 123.2*, C2C12 statin 3.6, PGC1a acetyl inh -2.1, SIRT5 block 6.5, rRNA inh HTS 7.6 and Cneo AK release 7.5.
C[C@@H]1CCCCO[C@@H](CN(C)C(=O)c2ccncc2)[C@H](C)CN([C@@H](C)CO)C(=O)c2cc(NC(=O)CCC(F)(F)F)ccc2O1 was read as PGC1a acetyl inh 0.5, rRNA inh HTS 2.2 and Cneo AK release 2.9.
